The list is not random: actives were taken first. Their share in the collection is about 2.6%.
5HT1E antag – 5-HT1E receptor antagonists, primary screen, cell-based, HTS; inhibition, % at 6 µM; 0.99% of 65,000 active; CHO 5-HT1E Ga15 NFAT-bla reporter, FRET, antagonist; 5-hydroxytryptamine receptor 1E (Homo sapiens), P28566; AID 571, 2007;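 active means inhibition above a set limit, the mean inhibition across every tested compound plus 3 SD, cut at about 29% in these data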;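 further: signal is the 460 over 535 nm emission ratio of beta-lactamase substrate; 0% = agonist plus DMSO wells and 100% = wells without agonist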
HTR1E agonist – 5-HT1E receptor agonists, primary screen, cell-based, HTS; 5-hydroxytryptamine receptor 1E (Homo sapiens), P28566; CHO 5-HT1E Ga15 NFAT-bla reporter, FRET; 0% DMSO wells, 100% control agonist wells; activation, % at 6 µM; 0.69% of 65,000 active; AID 574, 2007;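 active means activation above a set limit, the screen-wide mean activation plus 3 SD, cut at about 8.5% in these data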;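 further: 100% = positive control agonist at 1 µM giving full maximal response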
S1P3 agonist – human S1P3 receptor agonists, primary screen, cell-based, primary and confirmation, NFAT-BLA reporter; Sphingosine 1-phosphate receptor 3 (Homo sapiens), Q99500; S1P3 NFAT-BLA reporter cells, agonism, FRET ratio; relative to 1 µM S1P, basal subtracted; activation, % at 4.5 µM; 0.1% of 60,000 active; AID 373, 2006;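 active means activation above the screen-wide mean plus 3 SD, cut at about 4.5% in these data, passing the limit was not always enough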
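Measure – % activation relative to 1 µM S1P (100%), per plate · System – stable CHO line with human S1P3, Gα16, NFAT-BLA reporter · Timing – cells plated overnight, compound 4 h 37 °C, substrate 2 h RT · Technique – fluorescent BLA substrate, ex 405 nm, em 460/535 nm ratio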
5HT1a ag – human 5-HT1a receptor agonists, primary screen, cell-based, CHO, Ga15 NFAT-bla reporter; 5-hydroxytryptamine receptor 1A (Homo sapiens), P08908; CHO 5-HT1a Ga15 NFAT-bla reporter, FRET ratio; 0% basal, 100% maximal reference agonist; activation, % at 10 µM; 0.56% of 65,000 active;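 active means activation above the screen-wide mean activation plus 3 SD, cut at about 19% in these data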;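 further: 0% = DMSO wells and 100% = 5-CT at EC100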
5HT1a antag – human 5-HT1a receptor antagonists, primary screen, cell-based, CHO, Ga15 NFAT-bla reporter; CHO 5-HT1a Ga15 NFAT-bla reporter, antagonist mode; inhibition, % at 10 µM; 0.68% of 62,000 active;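 active means inhibition above the mean of all tested compounds plus 3 SD, cut at about 43% in these data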;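 further: receptor stimulated by 5-CT agonist at 100 nM near EC80; beta-lactamase reporter measured by ratiometric fluorescence of a cleavable substrate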
Ec RNAP inh – E. coli RNAP inhibitors, biochemical | DNA-directed RNA polymerase subunit beta (Escherichia coli (strain K12)), P0A8V2 | E. coli RNA polymerase, fluorescence transcription assay | inhibition, %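 (tested at 10 µM)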 | 0.2% of 62,000 active | AID 559, 2006; in the data active means inhibition above about 20%;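 further: 0% = enzyme without compound and 100% = no enzyme blank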
Active calls of the source: *.

For CCOCCCNC(=O)CN1CCN(Cc2ccccc2C)C1=O the results were 5HT1E antag -3, HTR1E agonist -1, S1P3 agonist 0, 5HT1a ag -5, 5HT1a antag 9 and Ec RNAP inh 8.
Cc1ccc(S(=O)(=O)N2c3ccc(S(N)(=O)=O)cc3CC2C)cc1 (centres undefined) was read as 5HT1E antag 14, HTR1E agonist -1, S1P3 agonist 0, 5HT1a ag 86*, 5HT1a antag 7 and Ec RNAP inh 3.
For CCCCOc1ccccc1NC(=O)Cn1c(-c2nonc2N)nc2ccccc21 the results were 5HT1E antag 71*, HTR1E agonist 3, S1P3 agonist -1, 5HT1a ag -3, 5HT1a antag 62* and Ec RNAP inh 5.
`COCCCNC(=O)Cn1nnc(-c2ccc(NC(=O)c3ccccc3OC)cc2)n1` gave 5HT1E antag 4, HTR1E agonist 0, 5HT1a ag 0, 5HT1a antag -5 and Ec RNAP inh 3.
`CC(C)c1nnc(NC(=O)C2CCN(c3nc4ccccc4s3)CC2)s1` gave 5HT1E antag -18, HTR1E agonist 0, S1P3 agonist 1, 5HT1a ag 1, 5HT1a antag 1 and Ec RNAP inh 5.
For CCOC(=O)c1oc2ccccc2c1NC(=O)c1cccc(OC)c1OC the results were 5HT1E antag 34*, HTR1E agonist 0, S1P3 agonist 0, 5HT1a ag -2, 5HT1a antag 33 and Ec RNAP inh 0.
CC(NC(=O)c1cn(C)c2ccc(S(=O)(=O)N3CCCC3)cc2c1=O)c1ccc2c(c1)OCCO2 (centres undefined) was read as 5HT1E antag -5, HTR1E agonist -1, 5HT1a ag 0, 5HT1a antag 3 and Ec RNAP inh 7.
`O=C(CSc1nnc(-c2cccs2)o1)OC1CCCCC1` gave 5HT1E antag -14, HTR1E agonist 0, S1P3 agonist 0, 5HT1a ag -1, 5HT1a antag 0 and Ec RNAP inh 2.
O=C(Cn1nc(-c2ccc3c(c2)OCCO3)ccc1=O)Nc1ccc(N2CCOCC2)cc1 was read as 5HT1E antag -5, HTR1E agonist 0, 5HT1a ag 4, 5HT1a antag -7 and Ec RNAP inh 5.
`Cc1ccc(OCC(O)Cn2c(=N)n(CCN3CCCCC3)c3ccccc32)cc1` (centres undefined) gave 5HT1E antag 6, HTR1E agonist -1, S1P3 agonist -2, 5HT1a ag 0, 5HT1a antag 43* and Ec RNAP inh 6.
Cn1c(C(=O)NCc2cccs2)cc2oc3ccccc3c21 was read as 5HT1E antag 4, HTR1E agonist -1, S1P3 agonist 0, 5HT1a ag -2, 5HT1a antag 11 and Ec RNAP inh 0.
Screening Cn1c(=O)c2c(-c3ccccc3)n(C3CCCCC3)cc2n(C)c1=O returned 5HT1E antag 2, HTR1E agonist 1, S1P3 agonist 13*, 5HT1a ag 1, 5HT1a antag -4 and Ec RNAP inh -6.
`CN1CCN(C(=O)c2ccc3c(c2)N(Cc2cccc(Cl)c2)C(=O)c2ccccc2S3=O)CC1` (centres undefined) gave 5HT1E antag -1, HTR1E agonist 15*, S1P3 agonist 0, 5HT1a ag -1, 5HT1a antag 7 and Ec RNAP inh 7.
Cc1ccc(C(=O)OCc2nnc(-c3ccccc3)o2)o1 was read as 5HT1E antag 0, HTR1E agonist 0, S1P3 agonist -1, 5HT1a ag -2, 5HT1a antag 8 and Ec RNAP inh 1.
Screening COc1ccc(N2CCN(c3oc(COc4ccc(Cl)cc4)nc3C#N)CC2)cc1 returned 5HT1E antag 22, HTR1E agonist -2, S1P3 agonist -5, 5HT1a ag 2 and Ec RNAP inh -2.
CCOC(=O)c1ccc(NC(=O)Cn2cccc2)cc1 was read as 5HT1E antag -2, HTR1E agonist 26*, S1P3 agonist -1, 5HT1a ag -2, 5HT1a antag 7 and Ec RNAP inh 5.
Screening Cc1nc(/N=C(\N)Nc2ccccc2)nc2ccccc12 returned 5HT1E antag 8, HTR1E agonist 0, S1P3 agonist -3, 5HT1a ag 5 and Ec RNAP inh 7.
For Cc1ccc(NC(=O)CN(c2ccccc2F)S(C)(=O)=O)cc1 the results were 5HT1E antag -6, HTR1E agonist -1, S1P3 agonist -2, 5HT1a ag -2, 5HT1a antag 12 and Ec RNAP inh 4.
O=C(CSc1nnc(CNC(=O)c2cccs2)o1)NC1CCCCC1 was read as 5HT1E antag -4, HTR1E agonist 0, 5HT1a ag -2, 5HT1a antag -10 and Ec RNAP inh 1.
Screening COc1cccc(N2CCN(c3ncnc4c3cnn4-c3ccc(C)cc3C)CC2)c1 returned 5HT1E antag 69*, HTR1E agonist 3, S1P3 agonist -3, 5HT1a ag 3, 5HT1a antag 48* and Ec RNAP inh 5.
Screening CCOc1ccc(OCC)c(NC(=O)CN2CCN(c3cccc(C)c3C)CC2)c1 returned 5HT1E antag -7, HTR1E agonist 28*, 5HT1a ag 4, 5HT1a antag -11 and Ec RNAP inh 3.
O=C(CSc1nnnn1-c1ccc2c(c1)OCO2)NCc1ccccc1 was read as 5HT1E antag 15, HTR1E agonist 1, S1P3 agonist -1, 5HT1a ag -2, 5HT1a antag -8 and Ec RNAP inh 7.
O=C(c1cccc(F)c1)N1CCN(C(=O)c2nn3cccnc3c2Cl)CC1 was read as 5HT1E antag 0, HTR1E agonist 0, S1P3 agonist 0, 5HT1a ag -2, 5HT1a antag -4 and Ec RNAP inh 4.
Screening CS(=O)(=O)N(CC(=O)NCc1ccco1)Cc1ccc(Cl)cc1 returned 5HT1E antag -3, HTR1E agonist 0, S1P3 agonist -1, 5HT1a ag 1, 5HT1a antag -6 and Ec RNAP inh 2.
`Cc1cc(SCC#N)n2nc(C)c(-c3ccccc3)c2n1` gave 5HT1E antag 57*, HTR1E agonist 0, S1P3 agonist 0, 5HT1a ag 0 and 5HT1a antag 2.
Screening CCCCOc1cccc(C(=O)Nc2ccc(N3CCN(CC)CC3)cc2)c1 returned 5HT1E antag 1, HTR1E agonist 0, S1P3 agonist -1, 5HT1a ag -5, 5HT1a antag 9 and Ec RNAP inh 4.
For CSc1nc(N2CCOCC2)c2c3c(sc2n1)CCCC3 the results were 5HT1E antag 32*, HTR1E agonist 1, S1P3 agonist -1, 5HT1a ag 5, 5HT1a antag -14 and Ec RNAP inh -2.

Assay outcomes (PubChem)
